These results are taken from ChEMBL document CHEMBL1128566, “Inhibition of human neutrophil elastase. 3. An orally active enol acetate prodrug” (J Med Chem, 1995).

pKi: −log10 of the molar value. Where only a bound is given, the exact number is not on record here.

The target of series [1] is T1, Neutrophil elastase (Homo sapiens, UniProt P08246).
T1 sequence (P08246 whole entry): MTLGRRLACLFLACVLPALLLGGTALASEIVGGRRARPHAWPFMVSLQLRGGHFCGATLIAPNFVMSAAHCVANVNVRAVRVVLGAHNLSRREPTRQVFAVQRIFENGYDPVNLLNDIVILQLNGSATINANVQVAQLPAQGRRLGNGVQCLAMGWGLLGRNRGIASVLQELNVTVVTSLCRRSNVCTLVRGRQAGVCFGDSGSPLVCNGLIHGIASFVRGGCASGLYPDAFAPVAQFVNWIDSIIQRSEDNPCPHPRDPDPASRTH
Description: Binding affinity for purified Human neutrophil elastase was determined in vitro.

Series [2] has as its target T1, Neutrophil elastase. Kind of series: Binding affinity for purified Human neutrophil elastase was determined in the presence of pig liver esterase, in vitro. In a few lines: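 Partially purified HNE assayed with 12.5 units porcine liver esterase added, at a fixed inhibitor level (66 nM, 100 nM, 133 nM or 1.67 μM, depending on compound). Time course followed; Ki taken from the final rate after the enol acetate was fully hydrolysed. Controls: elastase plus substrate, with or without esterase.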

The nature of series [3]: Half-life for the conversion of compound to ketone, was examined by 19F NMR spectroscopy in human blood plasma, at 37 degree Centigrade. Type of series: ADME, tissue-based. In a few lines: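 Human blood plasma incubated at 37 °C. Half-life measured for conversion of enol acetate to the corresponding ketone.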
Series [4] in a line: Half-life for the conversion of compound to ketone, was examined by 19F NMR spectroscopy in USP-simulated intestinal fluid, at 37 degree Centigrade. Type of series: ADME. In a few lines: (§1)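 Simulated intestinal fluid at pH 7.5, held at 37 or 50 °C. Half-life taken for conversion of enol acetate to the corresponding ketone.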
Series [5] has as its system Cricetinae gen. sp. Kind of series: Ability to inhibit HNE-induced pulmonary hemorrhage, was examined in vivo in hamsters, after administering the compound orally 30 min prior to intratracheal instillation of 25 microg of HNE. Type of series: functional. In a few lines: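 Hamsters dosed po at various doses 30 min before intratracheal HNE (25 μg). Killed 1 h later; trachea cannulated and lavaged three times with saline (0.04 mL/g). Hemorrhage measured as BAL hemoglobin by spectrophotometry. One-way ANOVA with Dunnett's test against vehicle-treated animals (p ≤ 0.05). ED50 extrapolated from dose-response curves.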

A short description of series [6]: Half-life for the conversion of compound to ketone, was examined by 19F NMR spectroscopy in USP-simulated intestinal fluid, at 50 degree Centigrade. Type of series: ADME. In a few lines: as §1
Series [7] can be described thus: Half-life for the conversion of compound to ketone, was examined by 19F NMR spectroscopy in USP-simulated gastric fluid, at 50 degree Centigrade. Type of series: ADME. A digest of the protocol: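 Simulated gastric fluid at pH 1.2 and 50 °C, followed for up to 12 h. Conversion of enol acetate to the parent ketone tracked to give a half-life.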

`CC(C)[C@H](NC(=O)c1ccc(C(=O)N2CCOCC2)cc1)C(=O)N1CCC[C@H]1C(=O)NCC(=O)C(F)(F)C(F)(F)F` gave a pKi in series [1] of 3.82.

As to `CC(C)=C(NC(=O)[C@@H]1CCCN1C(=O)[C@@H](NC(=O)c1ccc(C(=O)N2CCOCC2)cc1)C(C)C)C(=O)C(F)(F)C(F)(F)F`, the pKi in series [1] is 5.10.

With `CC(C)C(=O)O/C(=C(/NC(=O)[C@@H]1CCCN1C(=O)[C@@H](NC(=O)c1ccc(C(=O)N2CCOCC2)cc1)C(C)C)C(C)C)C(F)(F)C(F)(F)F`, the pKi in series [2] is 7.60.

As for `CC(=O)O/C(=C(\NC(=O)[C@@H]1CCCN1C(=O)[C@@H](NC(=O)c1ccc(C(=O)N2CCOCC2)cc1)C(C)C)C(C)C)C(F)(F)C(F)(F)F`, the half-life in series [3] is 0.667 h; in series [4] it was 6.6 h.

In series [5], `CC(C)C(NC(=O)[C@@H]1CCCN1C(=O)[C@@H](NC(=O)c1ccc(C(=O)N2CCOCC2)cc1)C(C)C)C(=O)C(F)(F)F` (some centres not stated) gave an ED50 above 50 mg/kg.

Regarding `CC(=O)O/C(=C(/NC(=O)[C@@H]1CCCN1C(=O)[C@@H](NC(=O)c1ccc(C(=O)N2CCOCC2)cc1)C(C)C)C(C)C)C(F)(F)C(F)(F)F`, the pKi was below 5.70 in series [1] and 7.60 in series [2]. Further, the half-life was 0.417 h in series [3], 3.1 h in series [6] and 7.3 h in series [4]. Further, in series [5], the ED50 was 9 mg/kg.

For the molecule `CCC(=O)O/C(=C(/NC(=O)[C@@H]1CCCN1C(=O)[C@@H](NC(=O)c1ccc(C(=O)N2CCOCC2)cc1)C(C)C)C(C)C)C(F)(F)C(F)(F)F`, the pKi in series [2] was 7.60.

In the case of `CC(C)[C@H](NC(=O)OC(C)(C)C)C(=O)N1CCC[C@H]1C(=O)NC(C)(C)C(=O)C(F)(F)C(F)(F)F`, the pKi in series [1] was below 4.30.

With `CC(C)C(NC(=O)[C@@H]1CCCN1C(=O)[C@@H](NC(=O)c1ccc(C(=O)N2CCOCC2)cc1)C(C)C)C(=O)C(F)(F)C(F)(F)F` (some centres not stated), it took a dose of 15 mg/kg to reach the 50% effect level in series [5] (ED50).

For the molecule `CC(=O)O/C(=C(/NC(=O)[C@@H]1CCCN1C(=O)[C@@H](NC(=O)N1CCOCC1)C(C)C)C(C)C)C(F)(F)F`, the pKi in series [1] is 5.20; in series [2] it was 6.82.

With `CC(=O)O/C(=C(/NC(=O)[C@@H]1CCCN1C(=O)[C@@H](NC(=O)c1ccc(C(=O)NS(=O)(=O)c2ccc(Cl)cc2)cc1)C(C)C)C(C)C)C(F)(F)F`, the pKi in series [1] was 6.49; in series [2] it was 8.52. The half-life in series [3] is 0.167 h; in series [6], 1.2 h. For the same molecule, the ED50 in series [5] was above 50 mg/kg.

For `CC(=O)O/C(=C(/NC(=O)[C@@H]1CCCN1C(=O)[C@@H](NC(=O)c1ccc(C(=O)N2CCOCC2)cc1)C(C)C)C(C)C)C(F)(F)F`, the half-life in series [3] is 0.25 h; in series [7], 41 h; in series [4] it was 2.9 h. The ED50 in series [5] is above 75 mg/kg. Also, the pKi in series [2] is 7.80.
